Laboratory results as given in ChEMBL document CHEMBL3526007, “The inactivation of human CYP2E1 by phenethyl isothiocyanate, a naturally occurring chemopreventive agent, and its oxidative bioactivation” (Drug Metab Dispos, 2013).

Assays:
Format in all cases: ADME
[1] = target: T1, Cytochrome P450 2E1 (Homo sapiens, UniProt P05181); assay: Drug level assessed as human CYP2E1-mediated compound formation using 50 uM phenethylisothiocyanate in presence of reductase and NADPH after 30 mins by LC-MS/MS method; details: recombinant enzyme, 0.5 h
Method in brief: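 Recombinant human CYP2E1 (1 µM) with reductase (1 µM) reconstituted in DLPC (100 µg/ml), preincubated with 2 mM GSH. PEITC added to a final 50 µM with NADPH at a final 1.2 mM, then incubated 30 min at 30°C. Controls lacked NADPH. Metabolites and GSH conjugates recovered by C18 solid-phase extraction and analysed by positive-ion ESI LC-MS/MS.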

[2] = system: Liver microsome; assay: Drug level in human liver microsomes treated with 50 uM phenethylisothiocyanate after 30 mins by ESI LC-MS/MS method; details: 0.5 h
Method in brief: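 Human liver microsomes (0.5 mg protein/ml) in 50 mM potassium phosphate pH 7.4, preincubated 5 min with 2 mM GSH. PEITC added to a final 50 µM with NADPH at a final 1.2 mM, then incubated 30 min at 37°C. Controls lacked NADPH. GSH conjugate recovered by C18 solid-phase extraction and analysed by positive-ion LC-MS/MS.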

[3] = target: T1, Cytochrome P450 2E1; assay: Retention time assessed as human CYP2E1-mediated compound formation using 50 uM phenethylisothiocyanate in presence of reductase and NADPH after 30 mins by LC-MS/MS method; details: recombinant enzyme, 0.5 h
Method in brief: (§1)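 CYP2E1 (1 µM) and reductase (1 µM) reconstituted with lipid (100 µg/ml) and preincubated with 2 mM GSH. PEITC (final 50 µM) and NADPH (final 1.2 mM) then added, 30 min at 30°C; controls ran without NADPH. Products were taken up by C18 solid-phase extraction and analysed by positive-ion ESI LC-MS/MS, one full scan plus two data-dependent scans.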

[4] = target: T1, Cytochrome P450 2E1; assay: Inhibition of human CYP2E1 expressed in Escherichia coli MV1304 assessed as reduction in 7-EFC O-de-ethylation activity at 10 uM after 10 mins in presence of reductase by spectrofluorometry
Method in brief: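 Reconstituted CYP2E1/reductase (1 µM each, 100 µg/ml DLPC, catalase, 50 mM K phosphate pH 7.4) incubated 10 min at 30°C with PIC at 0- to 100-fold molar excess; PIC in acetonitrile, 1% final. Aliquots diluted into secondary mix (0.1 mM 7-EFC, 0.2 mM NADPH, BSA) for 10 min; 7-HFC read at ex 410/em 510 nm. Three experiments in duplicate.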

[5] = target: T1, Cytochrome P450 2E1; assay: Inactivation of human CYP2E1 expressed in Escherichia coli MV1304 assessed as remaining P450 level at 25 uM after dialysis by CO difference spectral method
Method in brief: (§2)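 CYP2E1 and reductase (1 µM each) reconstituted with DLPC (100 µg/ml) plus catalase in 50 mM K phosphate pH 7.4. Incubated 10 min at 30°C with 25 µM PEITC ± 1.2 mM NADPH; control had neither. Then dialysed overnight at 4°C against phosphate buffer with 20% glycerol and 0.1 mM EDTA. Read-outs: P450 by reduced CO difference spectrum (ε450 91 mM⁻¹cm⁻¹), heme by HPLC, and 7-EFC O-de-ethylation after re-adding lipid (50 µg/ml) ± fresh reductase (1 µM). Two experiments in duplicate.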

[6] = target: T1, Cytochrome P450 2E1; assay: Drug metabolism assessed as human CYP2E1-mediated phenethylamine formation at 50 uM in presence of reductase and NADPH after 30 mins by LC-MS/MS method; details: recombinant enzyme, 0.5 h; method in brief: as §1
[7] = target: T1, Cytochrome P450 2E1; assay: Inactivation of human CYP2E1 expressed in Escherichia coli MV1304 assessed as remaining P450 level at 25 uM in presence of 1.2 mM NADPH after dialysis by CO difference spectral method; method in brief: as §2
[8] = target: T2, CYP2E1 (Homo sapiens, UniProt P05181); assay: Inactivation of human CYP2E1 expressed in Escherichia coli MV1304 assessed as remaining enzyme activity at 25 uM after dialysis in presence of fresh reductase by 7-EFC O-de-ethylation activity detection based spectrofluorometry; details: probe 7-EFC (O-de-ethylation), read-out: Activity; method in brief: as §2
[9] = target: T1, Cytochrome P450 2E1; assay: Drug metabolism assessed as human CYP2E1-mediated phenethylamine formation at 50 uM in presence of reductase and absence of NADPH after 30 mins by LC-MS/MS method; details: recombinant enzyme, 0.5 h; method in brief: as §1
[10] = target: T1, Cytochrome P450 2E1; assay: (§3) Inhibition of human CYP2E1 expressed in Escherichia coli MV1304 assessed as reduction in 7-EFC O-de-ethylation activity by spectrofluorometry based double reciprocal plot
Method in brief: (§4)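 Reconstituted CYP2E1 (1 µM) with reductase (1 µM), 100 µg/ml DLPC and catalase, in 50 mM KPi pH 7.4. PEITC 0–50 µM was added (1% methanol final) and the reaction started with 1.2 mM NADPH at 30°C. Aliquots taken at 0–5 min were assayed for 10 min with 0.1 mM 7-EFC and 0.2 mM NADPH; 7-HFC fluorescence was read. Inactivation rates were analysed by double-reciprocal plot. Six experiments, each in duplicate.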

[11] = target: T2, CYP2E1; assay: as §3; details: human, probe 7-EFC (O-de-ethylation); method in brief: as §4
[12] = target: T1, Cytochrome P450 2E1; assay: Inhibition of human CYP2E1 expressed in Escherichia coli MV1304 assessed as reduction in 7-EFC O-de-ethylation activity at 50 uM added 1 min before NADPH addition in presence of 1 mM GSH by spectrofluorometry; details: TDE = time-dependent effect
Method in brief: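 Reconstituted CYP2E1/reductase (1 µM each, DLPC, catalase, pH 7.4 phosphate). Arms: 1.2 mM NADPH alone, with 50 µM PEITC, or with 50 µM PEITC plus 1 mM GSH. PEITC added 1 min before NADPH; incubation at 30°C. Residual 7-EFC O-de-ethylation measured at 0, 2, 4, 6 and 12 min by 7-HFC fluorescence.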

[13] = target: T2, CYP2E1; assay: Inactivation of human CYP2E1 expressed in Escherichia coli MV1304 assessed as remaining enzyme activity at 25 uM in presence of 1.2 mM NADPH after dialysis in presence of fresh reductase by 7-EFC O-de-ethylation activity detection based spectrofluorometry; details: probe 7-EFC (O-de-ethylation), read-out: Activity; method in brief: as §2
[14] = target: T1, Cytochrome P450 2E1; assay: Inhibition of human CYP2E1 expressed in Escherichia coli MV1304 assessed as reduction in 7-EFC O-de-ethylation activity by spectrofluorometry
Method in brief: (§5)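 Primary mix: 1 µM CYP2E1, 1 µM reductase, 100 µg/ml DLPC and catalase in 50 mM K phosphate pH 7.4, with PEITC 0–50 µM (methanol 1% final). Started with 1.2 mM NADPH at 30°C and sampled at 0–5 min. Aliquots assayed for 10 min with 0.1 mM 7-EFC and 0.2 mM NADPH; fluorescence read at ex 410/em 510 nm. Inactivation kinetics from a double-reciprocal plot. Six experiments in duplicate.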

[15] = target: T1, Cytochrome P450 2E1; assay: Inhibition of human CYP2E1 expressed in Escherichia coli MV1304 assessed as reduction in 7-EFC O-de-ethylation activity in absence of cytochrome b5 by spectrofluorometry; method in brief: as §5
[16] = target: T2, CYP2E1; assay: Inactivation of human CYP2E1 expressed in Escherichia coli MV1304 assessed as remaining enzyme activity at 25 uM after dialysis by 7-EFC O-de-ethylation activity detection based spectrofluorometry; details: probe 7-EFC (O-de-ethylation), read-out: Activity; method in brief: as §2
[17] = target: T1, Cytochrome P450 2E1; assay: Covalent binding to human CYP2E1 expressed in Escherichia coli MV1304 assessed as protein-adduct formation at 25 uM after 10 mins by ESI LC-MS/MS method
Method in brief: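 CYP2E1 (1 µM) reconstituted with lipid only (100 µg/ml), no reductase, incubated 10 min at 30°C; control received methanol. Samples (50 µl) analysed by ESI LC-MS/MS on a C18 reverse-phase column equilibrated with 35% acetonitrile/0.1% TFA. Protein envelopes deconvoluted to give the intact protein mass. Mean of two injections.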

[18] = target: T1, Cytochrome P450 2E1; assay: Inactivation of human CYP2E1 expressed in Escherichia coli MV1304 assessed as remaining heme level at 25 uM in presence of 1.2 mM NADPH after dialysis by HPLC method; method in brief: as §2
[19] = target: T1, Cytochrome P450 2E1; assay: Inhibition of human CYP2E1 expressed in Escherichia coli MV1304 assessed as partition ratio for enzyme inactivation
Method in brief: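 Reconstituted CYP2E1 (1 µM) with reductase (1 µM), 100 µg/ml DLPC and catalase, in 50 mM KPi pH 7.4. Incubated with increasing PEITC plus 1.2 mM NADPH for 10 min at 30°C until inactivation was complete. Residual 7-EFC O-de-ethylation was read by fluorescence (ex 410/em 510 nm). Percent activity remaining was plotted against PEITC:P450 molar ratio. The turnover number (r+1) was taken from the intercept of the regression lines. Mean of three experiments.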

[20] = target: T1, Cytochrome P450 2E1; assay: Inactivation of human CYP2E1 expressed in Escherichia coli MV1304 assessed as remaining heme level at 25 uM after dialysis by HPLC method; method in brief: as §2
[21] = target: T2, CYP2E1; assay: Inactivation of human CYP2E1 expressed in Escherichia coli MV1304 assessed as remaining enzyme activity at 25 uM in presence of 1.2 mM NADPH after dialysis by 7-EFC O-de-ethylation activity detection based spectrofluorometry; details: probe 7-EFC (O-de-ethylation), read-out: Activity; method in brief: as §2

T1 sequence (P05181 whole entry): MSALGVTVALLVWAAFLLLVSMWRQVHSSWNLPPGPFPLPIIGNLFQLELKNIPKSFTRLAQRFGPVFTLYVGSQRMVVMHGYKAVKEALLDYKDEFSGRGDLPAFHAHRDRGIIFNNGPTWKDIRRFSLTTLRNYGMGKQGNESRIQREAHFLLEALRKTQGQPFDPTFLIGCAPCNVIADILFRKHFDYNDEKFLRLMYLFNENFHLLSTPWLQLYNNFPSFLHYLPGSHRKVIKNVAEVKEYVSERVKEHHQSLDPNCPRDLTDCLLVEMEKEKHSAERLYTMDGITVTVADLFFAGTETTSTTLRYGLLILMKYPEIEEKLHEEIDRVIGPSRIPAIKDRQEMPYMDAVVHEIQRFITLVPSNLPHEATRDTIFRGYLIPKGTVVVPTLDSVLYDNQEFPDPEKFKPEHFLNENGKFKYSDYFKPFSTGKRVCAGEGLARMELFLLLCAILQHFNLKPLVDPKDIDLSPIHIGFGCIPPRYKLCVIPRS
T2 sequence (P05181 whole entry): as above

`N[C@@H](CCC(=O)N[C@@H](CSC(=O)NCCc1ccccc1)C(=O)NCC(=O)O)C(=O)O` was tested, and the Drug metabolism [1] was “metabolite_detected” and the Drug metabolism [2] was “metabolite_detected”.
In the case of `NCCc1ccccc1` [PHENETHYLAMINE], the Retention_time [3] is reported as 12.7 min.
For `O=C=NCCc1ccccc1` [PHENETHYL ISOCYANATE], the “inhibition (INH)” value [4] was “Not Active”.
`S=C=NCCc1ccccc1` [PHENETHYLISOTHIOCYANATE] was tested, and the Activity [5] was 93%, the Drug metabolism [6] was “metabolite_detected” and the Activity [7] was 42%. For the same compound, the activity at 25 µM [8] was 85%, the Drug metabolism [9] was “metabolite_not_detected” and the Ki [10] was 11 µM. For the same compound, the kinact [11] was 0.00383 s⁻¹, the “inhibition (INH)” value [12] was “tde” and the activity at 25 µM [13] was 26%. For the same compound, the “inhibition (INH)” value [14] was “Dose-dependent effect and tde”, the “inhibition (INH)” value [15] was “Active” and the activity at 25 µM [16] was 82%. For the same compound, the Activity [17] was “Not Active”, the Activity [18] was 64% and the Ratio [19] was 12. For the same compound, the Activity [20] was 100% and the activity at 25 µM [21] was 27%.
For `N[C@@H](CCC(=O)N[C@@H](CSC(=S)NCCc1ccccc1)C(=O)NCC(=O)O)C(=O)O`, the Drug metabolism [1] was “metabolite_detected” and the Retention_time [3] was 16.7 min.
